From PMC4721940 (Journal of enzyme inhibition and medicinal chemistry, 2015)

Experiments:
[1] = biological target: T1, human neutrophil elastase (HNE) (Homo sapiens, UniProt P08246); experiment: HNE inhibition assay; format: biochemical
T1 sequence (P08246 30-247 limits assumed): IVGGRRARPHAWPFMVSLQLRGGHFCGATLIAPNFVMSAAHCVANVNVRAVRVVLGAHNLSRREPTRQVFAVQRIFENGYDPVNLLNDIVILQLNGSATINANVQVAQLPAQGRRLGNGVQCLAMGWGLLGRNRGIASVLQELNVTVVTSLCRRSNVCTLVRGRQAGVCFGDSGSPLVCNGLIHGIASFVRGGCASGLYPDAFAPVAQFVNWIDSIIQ
How it was run: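 Human neutrophil elastase (20 mU/mL) in 200 mM Tris-HCl pH 7.5 with 0.01% BSA and 0.05% Tween-20, pre-incubated 5 min with test compound (DMSO final 1%). Started with 25 μM MeOSuc-Ala-Ala-Pro-Val-AMC. Fluorescence (ex 355/em 460 nm) read every 30 s for 10 min at 25 °C.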

[2] = Spontaneous hydrolysis in phosphate buffer; format: physicochemical; conditions: after 60 min in aqueous buffer, absorbance at 325 nm
How it was run: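 Test compound in 0.05 M phosphate buffer, pH 7.3, at 25 °C. Absorbance at each compound's absorption maximum read over time until no further decrease (A∞). k′ taken from the slope of log(At–A∞) vs time; t1/2 = 0.693/k′.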

[3] = Stability in human serum; format: in vitro ADME; conditions: 25 °C
How it was run: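 Serum prepared by clotting fresh human blood 1 h at room temperature. Test compound (10 mM DMSO stock) added to serum and incubated at 25 °C. Timed aliquots quenched in acetonitrile and centrifuged 5 min at 10 000g. Analysed by RP-HPLC: C18 column, acetonitrile/water 65/35 with 0.1% TFA, 1 mL/min, 40 °C, diode-array detection 200–300 nm. Remaining compound calculated from peak area.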

[4] = biological target: T1, human neutrophil elastase (HNE); experiment: HNE inhibition constant; format: biochemical
[5] = biological target: T2, HNE (Homo sapiens, UniProt P08246); experiment: Reactivation of the HNE–inhibitor complex after ultrafiltration; format: biochemical; conditions: 25 μM inhibitor, data not shown
T2 sequence (P08246 30-247 limits assumed): T1 sequence (P08246 30-247 limits assumed)

Row | Compound | HNE inhibitory activity (in words) [1] | further results
1 | Cc1cccc(C(=O)N2NCC(O)c3ccccc32)c1 (stereo not drawn) [Compound 19, (4-Hydroxy-3,4-dihydrocinnolin-1(2H)-yl)(m-tolyl)meyhanone] | completely devoid of activity | –
2 | Cc1cccc(C(=O)n2ncc(=O)c3cc([N+](=O)[O-])ccc32)c1 [Compound 21a, 1-(3-Methylbenzoyl)-6-nitrocinnolin-4(1H)-one] | – | Extent of hydrolysis [2]: hydrolyzed almost completely
3 | Cc1cccc(C(=O)n2nc(C(=O)O)c(=O)c3ccccc32)c1 [Compound 8, 1-(3-Methylbenzoyl)-4-oxo-1,4-dihydrocinnoline-3-carboxylic acid] | loss of activity | –
4 | CCOC(=O)c1nn(C)c2ccccc2c1=O [Compound 5, Ethyl 1-methyl-4-oxo-1,4-dihydrocinnoline-3-carboxylate] | completely inactive | –
5 | Cc1cccc(C(=O)n2nc(-c3ccccc3)c(=O)c3ccccc32)c1 [Compound 11a, 1-(3-Methylbenzoyl)-3-phenylcinnolin-4(1H)-one] | loss of activity | –
6 | CCOC(=O)c1nn(Cc2cccc(C)c2)c2ccccc2c1=O [Compound 6, Ethyl 1-(3-methylbenzyl)-4-oxo-1,4-dihydrocinnoline-3-carboxylate] | completely inactive | –
7 | Cc1cccc(C(=O)n2ncc(=O)c3ccccc32)c1 [Compound 18a, 1-(3-Methylbenzoyl)cinnolin-4(1H)-one] | – | percent of initial compound remaining ([3]; 5 min of incubation): < 3%; compound remaining ([3]; after 10 min): essentially no detectable compounds; Ki [4]: 75 nM; Type of HNE inhibition ([4]; double-reciprocal Lineweaver–Burk plots): competitive inhibitors; Recovery of HNE activity after removing free inhibitor [5]: fully reversible
8 | Cc1cccc(C(=O)n2nc(CO)c(=O)c3ccccc32)c1 [Compound 11d, 3-(Hydroxymethyl)-1-(3-methylbenzoyl)cinnolin-4(1H)-one] | loss of activity | –
